Experimental data: ChEMBL document CHEMBL1944596, “7,8-dichloro-1-oxo-β-carbolines as a versatile scaffold for the development of potent and selective kinase inhibitors with unusual binding modes” (J Med Chem, 2012)

Key:
[1] = biological target: T1, Serine/threonine-protein kinase haspin (Homo sapiens) (UniProt Q8TF76); assay: Binding affinity to Haspin assessed as change in thermal denaturation at 10 uM by thermal stability shift assay
T1 sequence (whole entry): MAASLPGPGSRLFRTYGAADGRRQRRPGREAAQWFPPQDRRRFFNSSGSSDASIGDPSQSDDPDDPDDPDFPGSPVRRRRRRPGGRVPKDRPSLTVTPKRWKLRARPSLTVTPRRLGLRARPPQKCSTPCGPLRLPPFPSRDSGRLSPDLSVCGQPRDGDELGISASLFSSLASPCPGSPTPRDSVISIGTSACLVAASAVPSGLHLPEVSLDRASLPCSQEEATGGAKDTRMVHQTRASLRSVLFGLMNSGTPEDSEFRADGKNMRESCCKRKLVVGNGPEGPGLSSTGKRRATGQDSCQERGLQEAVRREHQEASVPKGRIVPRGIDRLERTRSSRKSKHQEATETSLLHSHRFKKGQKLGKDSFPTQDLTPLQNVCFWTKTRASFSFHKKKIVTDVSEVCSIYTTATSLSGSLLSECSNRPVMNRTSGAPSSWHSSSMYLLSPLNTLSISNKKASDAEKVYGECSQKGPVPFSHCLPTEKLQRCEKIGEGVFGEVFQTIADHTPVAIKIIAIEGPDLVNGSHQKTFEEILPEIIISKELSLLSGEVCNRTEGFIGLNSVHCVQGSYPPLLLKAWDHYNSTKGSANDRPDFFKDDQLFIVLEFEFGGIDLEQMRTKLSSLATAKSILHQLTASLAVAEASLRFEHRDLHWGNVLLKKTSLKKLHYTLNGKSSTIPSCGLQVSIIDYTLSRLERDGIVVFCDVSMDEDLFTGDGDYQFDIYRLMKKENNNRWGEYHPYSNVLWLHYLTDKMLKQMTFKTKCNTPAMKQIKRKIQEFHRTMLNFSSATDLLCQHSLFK
Method in brief: (§1)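 Each compound was screened across a kinase panel by thermal stability shift assay. The read-out was the shift in protein melting temperature (ΔTm, in °C) relative to the unliganded kinase. A ΔTm of 4.0 °C served as the hit cutoff.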

[2] = biological target: Casein kinase II subunit alpha' (Homo sapiens) (UniProt P19784); assay: Binding affinity to CK2alpha2 assessed as change in thermal denaturation at 10 uM by thermal stability shift assay; method in brief: as §1
Sequence of Casein kinase II subunit alpha' (Homo sapiens) (P19784 whole entry, looked up): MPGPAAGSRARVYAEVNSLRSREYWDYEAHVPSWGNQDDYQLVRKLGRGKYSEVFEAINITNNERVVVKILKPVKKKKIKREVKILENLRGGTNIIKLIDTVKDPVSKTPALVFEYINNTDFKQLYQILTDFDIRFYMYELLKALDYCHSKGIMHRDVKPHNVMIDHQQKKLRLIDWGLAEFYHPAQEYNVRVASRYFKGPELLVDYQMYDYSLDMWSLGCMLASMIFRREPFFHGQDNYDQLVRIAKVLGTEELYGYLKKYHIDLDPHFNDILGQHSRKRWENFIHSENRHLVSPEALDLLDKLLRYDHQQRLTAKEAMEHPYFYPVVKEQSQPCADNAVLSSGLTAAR

[3] = biological target: Serine/threonine-protein kinase pim-3 (Homo sapiens, UniProt Q86V86); assay: Binding affinity to PIM3 assessed as change in thermal denaturation at 10 uM by thermal stability shift assay; method in brief: as §1
[4] = biological target: T2, Serine/threonine-protein kinase PLK4 (Homo sapiens) (UniProt O00444); assay: Binding affinity to PLK4 assessed as change in thermal denaturation at 10 uM by thermal stability shift assay; method in brief: as §1
T2 sequence (whole entry): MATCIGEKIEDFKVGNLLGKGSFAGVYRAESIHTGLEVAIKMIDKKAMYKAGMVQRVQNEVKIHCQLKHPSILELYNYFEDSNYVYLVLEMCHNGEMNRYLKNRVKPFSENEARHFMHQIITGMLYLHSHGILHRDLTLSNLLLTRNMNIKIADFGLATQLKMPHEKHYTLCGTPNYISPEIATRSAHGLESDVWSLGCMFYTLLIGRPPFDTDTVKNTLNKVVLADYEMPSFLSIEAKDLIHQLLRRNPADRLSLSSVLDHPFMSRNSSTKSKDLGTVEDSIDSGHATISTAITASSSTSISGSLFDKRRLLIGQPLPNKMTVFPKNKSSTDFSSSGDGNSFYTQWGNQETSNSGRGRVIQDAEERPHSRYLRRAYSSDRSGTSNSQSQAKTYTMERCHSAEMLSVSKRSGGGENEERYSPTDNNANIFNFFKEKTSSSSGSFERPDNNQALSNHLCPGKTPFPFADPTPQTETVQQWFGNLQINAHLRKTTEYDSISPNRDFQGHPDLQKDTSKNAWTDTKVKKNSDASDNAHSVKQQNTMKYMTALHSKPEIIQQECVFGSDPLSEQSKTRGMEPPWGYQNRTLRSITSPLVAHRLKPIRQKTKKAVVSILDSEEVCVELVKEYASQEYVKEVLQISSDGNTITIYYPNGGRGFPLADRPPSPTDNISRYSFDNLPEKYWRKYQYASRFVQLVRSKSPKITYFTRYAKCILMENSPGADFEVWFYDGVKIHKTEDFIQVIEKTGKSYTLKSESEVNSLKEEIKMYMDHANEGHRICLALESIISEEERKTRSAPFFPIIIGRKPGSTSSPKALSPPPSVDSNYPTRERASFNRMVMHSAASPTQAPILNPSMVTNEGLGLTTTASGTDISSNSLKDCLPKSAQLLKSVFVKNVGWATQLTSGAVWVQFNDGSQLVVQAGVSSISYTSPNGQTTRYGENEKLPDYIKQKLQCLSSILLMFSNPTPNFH

Question: `Cn1c2c(c3ccc(Cl)c(Cl)c31)C(C#N)C1(CCCC1)NC2=O` (centres undefined) was tested. Which ΔTm [1] did it give?
Answer: 0.1 °C

Question: What about the ΔTm [2] of the same compound?
Answer: 1 °C

Question: What about the ΔTm [3] of the same compound?
Answer: 3.8 °C

Question: And the ΔTm [4]?
Answer: 2.5 °C

Question: Which results are given for `Cn1c2c(c3ccc(Cl)c(Cl)c31)C(C#N)C1(CCN(C(=O)OC(C)(C)C)CC1)NC2=O` (racemic)?
Answer: ΔTm [1]: 0.3 °C; ΔTm [2]: 0.3 °C; ΔTm [3]: 0.6 °C; ΔTm [4]: 0.1 °C

Question: With `Cn1c2c(c3ccc(Cl)c(Cl)c31)C(C#N)C(C)(C)NC2=O` (centres undefined) as the compound, how does the ΔTm [1] read?
Answer: 0.9 °C

Question: And the ΔTm [2]?
Answer: 2.1 °C

Question: And the ΔTm [3]?
Answer: 6.2 °C

Question: What about the ΔTm [4] of the same compound?
Answer: 5.1 °C

Question: For `Cn1c2c(Cl)c(Cl)ccc2c2cn[nH]c(=O)c21`, which ΔTm [1] is on record?
Answer: 3.2 °C

Question: And the ΔTm [2]?
Answer: 2.1 °C

Question: And the ΔTm [3]?
Answer: 2.3 °C

Question: What about the ΔTm [4] of the same compound?
Answer: 1.5 °C

Question: For `CC1(C)NC(=O)c2[nH]c3c(Cl)c(Cl)ccc3c2C1C#N` (centres undefined), which ΔTm [1] is on record?
Answer: 0.3 °C

Question: And the ΔTm [2]?
Answer: 1.9 °C

Question: And the ΔTm [3]?
Answer: 4 °C

Question: And the ΔTm [4]?
Answer: 1.7 °C

Question: Which ΔTm [1] does the source give for `Cn1c2c(c3ccc(Cl)c(Cl)c31)C(C#N)C1(CCOCC1)NC2=O` (centres undefined) here?
Answer: 1.1 °C

Question: What about the ΔTm [2] of the same compound?
Answer: 1 °C

Question: What about the ΔTm [3] of the same compound?
Answer: 4.7 °C

Question: What about the ΔTm [4] of the same compound?
Answer: 2.7 °C

Question: For `Cn1c2c(c3ccc(Cl)c(Cl)c31)C(CN)C(C)(C)NC2=O` (racemic), which ΔTm [1] is on record?
Answer: 1.8 °C

Question: And the ΔTm [2]?
Answer: 0.5 °C

Question: What about the ΔTm [3] of the same compound?
Answer: 3.7 °C

Question: And the ΔTm [4]?
Answer: 2.7 °C

Question: With `CCC1(CC)NC(=O)c2c(c3ccc(Cl)c(Cl)c3n2C)C1C#N` (centres undefined) as the compound, how does the ΔTm [1] read?
Answer: 0.4 °C

Question: And the ΔTm [2]?
Answer: 1 °C

Question: And the ΔTm [3]?
Answer: 3.4 °C

Question: And the ΔTm [4]?
Answer: 4.6 °C

Question: `Cn1c2c(c3ccc(Cl)c(Cl)c31)C(C#N)C1(CCNCC1)NC2=O` (racemic) was tested. Which ΔTm [1] did it give?
Answer: 5.6 °C

Question: And the ΔTm [2]?
Answer: 4.2 °C

Question: What about the ΔTm [3] of the same compound?
Answer: 9.6 °C

Question: And the ΔTm [4]?
Answer: 6.8 °C

Question: `Cn1c2c(Cl)c(Cl)ccc2c2cc(N)[nH]c(=O)c21` was tested. Which ΔTm [1] did it give?
Answer: 2.7 °C

Question: And the ΔTm [2]?
Answer: 3 °C

Question: And the ΔTm [3]?
Answer: 3.6 °C

Question: And the ΔTm [4]?
Answer: 2 °C

Question: How did the ΔTm [1] turn out when `N#CC1c2c([nH]c3c(Cl)c(Cl)ccc23)C(=O)NC12CCCCC2` (racemic) was run?
Answer: 0 °C

Question: What about the ΔTm [2] of the same compound?
Answer: 1.2 °C

Question: And the ΔTm [3]?
Answer: 4.9 °C

Question: What about the ΔTm [4] of the same compound?
Answer: 1.3 °C

Question: For `CC(=O)NCC1c2c(n(C)c3c(Cl)c(Cl)ccc23)C(=O)NC1(C)C` (racemic), which ΔTm [1] is on record?
Answer: 0.3 °C

Question: And the ΔTm [2]?
Answer: 1 °C

Question: What about the ΔTm [3] of the same compound?
Answer: 0.7 °C

Question: What about the ΔTm [4] of the same compound?
Answer: 1 °C

Question: With `CCN1CCC2(CC1)NC(=O)c1c(c3ccc(Cl)c(Cl)c3n1C)C2C#N` (racemic) as the compound, how does the ΔTm [1] read?
Answer: 2.6 °C

Question: And the ΔTm [2]?
Answer: 1.8 °C

Question: What about the ΔTm [3] of the same compound?
Answer: 7.1 °C

Question: What about the ΔTm [4] of the same compound?
Answer: 3.2 °C

Question: For `Cn1c2c(c3ccccc31)C(C#N)C(C)(C)NC2=O` (centres undefined), which ΔTm [1] is on record?
Answer: 1.7 °C

Question: What about the ΔTm [2] of the same compound?
Answer: 0.7 °C

Question: What about the ΔTm [3] of the same compound?
Answer: 1.3 °C

Question: What about the ΔTm [4] of the same compound?
Answer: 0.9 °C

Question: Which ΔTm [1] does the source give for `CN1CCC2(CC1)NC(=O)c1c(c3ccc(Cl)c(Cl)c3n1C)C2C#N` (racemic) here?
Answer: 3.4 °C

Question: And the ΔTm [2]?
Answer: 2.7 °C

Question: And the ΔTm [3]?
Answer: 7.2 °C

Question: What about the ΔTm [4] of the same compound?
Answer: 3.3 °C

Question: Which ΔTm [1] does the source give for `Cn1c2c(Cl)c(Cl)ccc2c2cc[nH]c(=O)c21` here?
Answer: 3.4 °C

Question: And the ΔTm [2]?
Answer: 2 °C

Question: What about the ΔTm [3] of the same compound?
Answer: 3.6 °C

Question: And the ΔTm [4]?
Answer: 1.7 °C
